Measured values taken from ChEMBL document CHEMBL1671805, “Biotin ergopeptide probes for dopamine receptors” (J Med Chem, 2011).
Active and inactive are the calls of the source. No cut-off for these calls is given here.

What was measured:
Ovis aries [1] = species: Ovis aries; experiment: Displacement of [3H]-YM09151-2 from dopamine D2 receptor in lamb brain striatum membranes at 25 uM; type: cell membranes; details: Membrane
Outline: (§1)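 Lamb striatal membranes (0.5 mg prot/mL) in 50 mM Tris-HCl pH 7.4 with 10 mM MgCl2 were incubated 2 h at 22 C. Radioligand was 0.9 nM [3H]-SCH23390 (D1) or 0.7 nM [3H]-YM09151-2 (D2). Screens used 25 μM compound; competition used increasing concentrations. Nonspecific binding was taken with 10 μM SCH23390 (D1) or raclopride (D2). Bound ligand was filtered and counted. KD values came from a two-state dimer receptor model fit.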

[2] = Displacement of [3H]-SCH23390 from dopamine D1 receptor low binding affinity site in lamb brain striatum membranes at 25 uM; type: cell membranes, Ovis aries, Membrane; outline: as §1
[3] = Displacement of [3H]-YM09151-2 from dopamine D2 receptor high binding affinity site in lamb brain striatum membranes at 25 uM; type: cell membranes, Ovis aries, Membrane; outline: as §1
[4] = Displacement of [3H]-SCH23390 from dopamine D1 receptor high binding affinity site in lamb brain striatum membranes at 25 uM; type: cell membranes, Ovis aries, Membrane; outline: as §1
[5] = Displacement of [3H]-YM09151-2 from dopamine D2 receptor low binding affinity site in lamb brain striatum membranes at 25 uM; type: cell membranes, Ovis aries, Membrane; outline: as §1
[6] = molecular target: T1, Adenosine receptor A1 (Homo sapiens) (UniProt P30542); experiment: Displacement of [3H]-R-PIA from adenosine A1 receptor at 25 uM
T1 sequence (whole entry): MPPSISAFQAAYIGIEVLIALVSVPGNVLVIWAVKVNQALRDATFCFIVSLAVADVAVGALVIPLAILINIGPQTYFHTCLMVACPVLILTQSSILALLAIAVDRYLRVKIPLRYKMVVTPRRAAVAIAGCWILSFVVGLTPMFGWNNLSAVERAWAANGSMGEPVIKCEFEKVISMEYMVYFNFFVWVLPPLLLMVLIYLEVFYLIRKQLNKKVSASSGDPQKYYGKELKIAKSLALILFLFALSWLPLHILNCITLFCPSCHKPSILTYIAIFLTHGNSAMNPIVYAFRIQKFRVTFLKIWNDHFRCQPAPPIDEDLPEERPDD
Outline: (§2)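 Membranes were incubated with 25 μM compound for 2 h at 22 C in 50 mM Tris-HCl pH 7.4 with 10 mM MgCl2 and 0.2 U/mL ADA. Radioligand was 1.0 nM [3H]-R-PIA (A1) or 1.6 nM [3H]ZM241385 (A2A). Nonspecific binding was taken with 10 μM DPCPX (A1) or ZM241385 (A2A). Separation was by GF/C filtration, then scintillation counting.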

Ovis aries [7] = species: Ovis aries; experiment: Displacement of [3H]-SCH23390 from dopamine D1 receptor in lamb brain striatum membranes at 25 uM; type: cell membranes; details: Membrane; outline: as §1
[8] = molecular target: Adenosine receptor A2a (Homo sapiens) (UniProt P29274); experiment: Displacement of [3H]-ZM241385 from adenosine A2A receptor at 25 uM; outline: as §2
Chain of Adenosine receptor A2a (Homo sapiens) (P29274 whole entry): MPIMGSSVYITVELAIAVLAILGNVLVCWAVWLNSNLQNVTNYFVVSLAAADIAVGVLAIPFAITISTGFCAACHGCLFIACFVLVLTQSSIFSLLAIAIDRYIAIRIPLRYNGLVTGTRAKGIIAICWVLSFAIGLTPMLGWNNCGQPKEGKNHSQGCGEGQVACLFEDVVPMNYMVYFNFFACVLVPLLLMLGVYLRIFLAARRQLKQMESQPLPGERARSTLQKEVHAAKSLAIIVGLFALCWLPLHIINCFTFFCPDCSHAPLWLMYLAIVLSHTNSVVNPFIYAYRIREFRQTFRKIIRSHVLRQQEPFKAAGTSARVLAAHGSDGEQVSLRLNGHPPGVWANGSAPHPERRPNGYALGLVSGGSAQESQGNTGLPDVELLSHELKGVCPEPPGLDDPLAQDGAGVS

Row | SMILES | Activity (Ovis aries [1]) | Activity (Ovis aries [7]) | also measured
1 | CC(=O)N[C@@H](CCCCNC(=O)CCCC(=O)NCCNC(=O)C1CCCN(C(=O)[C@H](Cc2ccc(F)cc2)NC(=O)[C@H](Cc2ccc([N+](=O)[O-])cc2)NC(=O)[C@@H]2C=C3c4cccc5[nH]cc(c45)C[C@H]3N(C)C2)C1)C(N)=O (stereo not given in full) | Active | – | –
2 | CC(C)[C@H](NC(=O)[C@@H]1C=C2c3cccc4[nH]cc(c34)C[C@H]2N(C)C1)C(=O)N[C@@H](Cc1ccc([N+](=O)[O-])cc1)C(=O)N1CCC[C@H]1C(=O)NCCCCCC(=O)NCCCC[C@H](NC(=O)CCCC[C@H]1SC[C@H]2NC(=O)N[C@H]21)C(N)=O | – | – | Kd [2]: 3200 nM; Kd [3]: 260 nM; Kd [4]: 107 nM; Kd [5]: 7000 nM
3 | CC(=O)N[C@@H](CCCCNC(=O)CCCCCNC(=O)[C@@H]1CCCN1C(=O)[C@H](Cc1ccc([N+](=O)[O-])cc1)NC(=O)[C@@H](NC(=O)[C@@H]1C=C2c3cccc4[nH]cc(c34)C[C@H]2N(C)C1)C(C)C)C(N)=O | – | Active | Activity [6]: Active
4 | CC(=O)N[C@@H](CCCCNC(=O)[C@@H](CCCCN)NC(=O)[C@@H]1CCCN1C(=O)[C@H](Cc1ccc([N+](=O)[O-])cc1)NC(=O)[C@@H](NC(=O)[C@@H]1C=C2c3cccc4[nH]cc(c34)C[C@H]2N(C)C1)C(C)C)C(N)=O | Active | – | –
5 | CC(=O)N[C@@H](CCC(=O)NCCCCCCNC(=O)[C@@H]1CCCN1C(=O)[C@H](Cc1ccc([N+](=O)[O-])cc1)NC(=O)[C@@H](NC(=O)[C@@H]1C=C2c3cccc4[nH]cc(c34)C[C@H]2N(C)C1)C(C)C)C(N)=O | Active | Active | –
6 | CC(=O)N[C@@H](CCCCNC(=O)C1CCCN(C(=O)[C@H](Cc2ccc(F)cc2)NC(=O)[C@H](Cc2ccc([N+](=O)[O-])cc2)NC(=O)[C@@H]2C=C3c4cccc5[nH]cc(c45)C[C@H]3N(C)C2)C1)C(N)=O (stereo not given in full) | Active | – | –
7 | CC(=O)N[C@@H](CCC(=O)Nc1ccc(-c2ccc(NC(=O)[C@@H]3CCCN3C(=O)[C@H](Cc3ccc([N+](=O)[O-])cc3)NC(=O)[C@@H](NC(=O)[C@@H]3C=C4c5cccc6[nH]cc(c56)C[C@H]4N(C)C3)C(C)C)cc2)cc1)C(N)=O | Active | – | –
8 | CC(=O)N[C@@H](CCCCNC(=O)c1ccc(-c2ccc(C(=O)NCCNC(=O)C3CCCN(C(=O)[C@H](Cc4ccc(F)cc4)NC(=O)[C@H](Cc4ccc([N+](=O)[O-])cc4)NC(=O)[C@@H]4C=C5c6cccc7[nH]cc(c67)C[C@H]5N(C)C4)C3)cc2)cc1)C(N)=O (stereo not given in full) | Active | – | –
9 | CC(=O)N[C@@H](CCCCNC(=O)[C@@H]1CCCN1C(=O)[C@H](Cc1ccc([N+](=O)[O-])cc1)NC(=O)[C@@H](NC(=O)[C@@H]1C=C2c3cccc4[nH]cc(c34)C[C@H]2N(C)C1)C(C)C)C(=O)NCCCC[C@H](NC(=O)CCCC[C@H]1SC[C@H]2NC(=O)N[C@H]21)C(N)=O | – | – | Kd [2]: > 50000 nM; Kd [3]: 2000 nM; Kd [4]: 2100 nM; Kd [5]: 23000 nM
10 | CC(=O)N[C@@H](CCCCNC(=O)[C@H](N)CCCCNC(=O)[C@@H]1CCCN1C(=O)[C@H](Cc1ccc([N+](=O)[O-])cc1)NC(=O)[C@@H](NC(=O)[C@@H]1C=C2c3cccc4[nH]cc(c34)C[C@H]2N(C)C1)C(C)C)C(N)=O | Active | inactive | –
11 | CC(=O)N[C@@H](CCCCNC(=O)CCCCCNC(=O)C1CCCN(C(=O)[C@H](Cc2ccc(F)cc2)NC(=O)[C@H](Cc2ccc([N+](=O)[O-])cc2)NC(=O)[C@@H]2C=C3c4cccc5[nH]cc(c45)C[C@H]3N(C)C2)C1)C(N)=O (stereo not given in full) | – | – | Activity [6]: Active; Activity [8]: Active
12 | CC(=O)N[C@@H](CCCCNC(=O)[C@@H](CCCCNC(=O)C1CCCN(C(=O)[C@H](Cc2ccc(F)cc2)NC(=O)[C@H](Cc2ccc([N+](=O)[O-])cc2)NC(=O)[C@@H]2C=C3c4cccc5[nH]cc(c45)C[C@H]3N(C)C2)C1)NC(C)=O)C(N)=O (stereo not given in full) | Active | – | Activity [6]: Active; Activity [8]: Active
13 | CC(=O)N[C@@H](CCCCNC(=O)[C@@H](CCCCNC(=O)[C@@H]1CCCN1C(=O)[C@H](Cc1ccc([N+](=O)[O-])cc1)NC(=O)[C@@H](NC(=O)[C@@H]1C=C2c3cccc4[nH]cc(c34)C[C@H]2N(C)C1)C(C)C)NC(C)=O)C(N)=O | – | Active | Activity [6]: Active; Activity [8]: Active
14 | CC(=O)N[C@@H](CCCCNC(=O)CCC(=O)NCCNC(=O)[C@@H]1CCCN1C(=O)[C@H](Cc1ccc([N+](=O)[O-])cc1)NC(=O)[C@@H](NC(=O)[C@@H]1C=C2c3cccc4[nH]cc(c34)C[C@H]2N(C)C1)C(C)C)C(N)=O | Active | – | –
15 | CC(=O)N[C@@H](CCC(=O)NCCNC(=O)[C@@H]1CCCN1C(=O)[C@H](Cc1ccc([N+](=O)[O-])cc1)NC(=O)[C@@H](NC(=O)[C@@H]1C=C2c3cccc4[nH]cc(c34)C[C@H]2N(C)C1)C(C)C)C(N)=O | Active | Active | –
16 | CC(=O)N[C@@H](CCC(=O)Nc1ccc(-c2ccc(NC(=O)C3CCCN(C(=O)[C@H](Cc4ccc(F)cc4)NC(=O)[C@H](Cc4ccc([N+](=O)[O-])cc4)NC(=O)[C@@H]4C=C5c6cccc7[nH]cc(c67)C[C@H]5N(C)C4)C3)cc2)cc1)C(N)=O (stereo not given in full) | Active | – | –
17 | CC(=O)N[C@@H](CCC(=O)Nc1ccc(Sc2ccc(NC(=O)C3CCCN(C(=O)[C@H](Cc4ccc(F)cc4)NC(=O)[C@H](Cc4ccc([N+](=O)[O-])cc4)NC(=O)[C@@H]4C=C5c6cccc7[nH]cc(c67)C[C@H]5N(C)C4)C3)cc2)cc1)C(N)=O (stereo not given in full) | Active | – | –
18 | CC(=O)N[C@@H](CCCCNC(=O)[C@@H]1CCCN1C(=O)[C@H](Cc1ccc([N+](=O)[O-])cc1)NC(=O)[C@@H](NC(=O)[C@@H]1C=C2c3cccc4[nH]cc(c34)C[C@H]2N(C)C1)C(C)C)C(N)=O | Active | Active | –
19 | CC(=O)N[C@@H](CCCCNC(=O)c1ccc(C(=O)c2ccc(C(=O)NCCNC(=O)C3CCCN(C(=O)[C@H](Cc4ccc(F)cc4)NC(=O)[C@H](Cc4ccc([N+](=O)[O-])cc4)NC(=O)[C@@H]4C=C5c6cccc7[nH]cc(c67)C[C@H]5N(C)C4)C3)cc2)cc1)C(N)=O (stereo not given in full) | Active | – | –
